The values below come from ChEMBL document CHEMBL1132620, “Piperazine imidazo[1,5-a]quinoxaline ureas as high-affinity GABAA ligands of dual functionality” (J Med Chem, 1999).

SMILES strings stand for the structures. Some results are limits rather than exact numbers.

In assay [1] the target is T1, GABA-A receptor; alpha-1/beta-2/gamma-2 (Homo sapiens) (UniProt P14867+P47870+P18507). The experiment in a line: (§1) In vitro GABA-mediated chloride current in A293 cells expressing GABA-A benzodiazepine receptor alpha-1-beta-2-gamma-2 subunits at 5 uM. The class given is functional, cell-based. The settings on record: HEK293.
The target in assay [2] is T2, GABA-A receptor; anion channel (Rattus norvegicus) (UniProt O09028+P15431+P18506+P18508+P19969+P20236+P23574+P23576+P28471+P28473+P30191+P62813+P63079+P63138+Q91ZM7+Q9ES14). Put plainly: Shift in [35S]TBPS binding to GABA-A Benzodiazepine receptor of rat brain membrane.
Assay [3] deals with GABA-A receptor; anion channel. Put plainly: (§2) Displacement of [3H]flunitrazepam from GABA-A benzodiazepine receptor of rat cortical membranes. In kind it is cell membranes, Membrane. In short, it runs like this: (§3)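 Rat membranes incubated 60 min at 4 °C with [3H]flunitrazepam, 50 µg membrane protein and graded test drug in 200 µL containing NaCl, 10 mM Hepes/Tris pH 7.4 and 1 mM MgCl2; bound ligand separated by rapid filtration on GF/B; mean affinity, SE ≤10% of mean.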
For orientation: Displacement assays read how much labelled ligand stays bound in the presence of the test substance.

Assay [4] has as its target T2, GABA-A receptor; anion channel (Rattus norvegicus). The assay is described as §2. The class given is cell membranes. More on the design: concentration or dose not given beside the values. The following applies: Membrane, concentration not given here. In short, it runs like this: as §3
A further assay concerns Rattus norvegicus. The experiment in a line: In vivo efficacy evaluated for ability to antagonize metrazole induced clonic convulsions in rat after ip injection. The class given is functional.
For assay [5], the target named is T1, GABA-A receptor; alpha-1/beta-2/gamma-2 (Homo sapiens). Described as §1. The class given is functional, cell-based. The settings on record: HEK293. This is another data set of the same source.
The species entered for assay [6] is Mus musculus. The experiment in a line: Ability to antagonize the muscle relaxation effect in mice caused by a benzodiazepine full agonist, triazolam. In kind it is functional. In short, it runs like this:
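Muscle relaxation induced by triazolam; test compound and triazolam given separately, traction scored 30 min after dosing; ED50 for blocking the relaxant effect.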

Assay [7] concerns Mus musculus. Put plainly: In vivo efficacy is evaluated by percent control of cerebellar GMP levels in (drug+stress) treated mice/mice under stress. More on the design: concentration or dose not given beside the values. In kind it is functional. The method in brief:
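Male CF-1 mice given drug orally in vehicle 122 before electric footshock stress, controls given vehicle (1 mL/100 g); killed 30 min after treatment; cerebellum homogenized in 1% perchloric acid, iced 30 min, boiled 5 min, spun 17000g 20 min; supernatant cGMP by radioimmunoassay, expressed as % of stress control.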

For orientation: Ki means the dissociation constant of the complex between target and ligand, obtained from inhibition or displacement. A word on the inhibition: it is the share of the control response that was lost under treatment. The ED50 is the midpoint of the dose-response relation. As to `CC1CN(C(=O)N2Cc3c(C(=O)OC(C)(C)C)ncn3-c3ccc(Cl)cc32)CC(C)N1` (configuration not stated), the Change in Cl- current in assay [1] was 0.6; in assay [5], 0.8. In addition, in assay [2], the Shift came out at 0.41. Besides, in assay [3], affinity was put at a Ki of 2.35 nM. The compound further registered an inhibition in assay [4] of 63%. Besides, the ED50 turned out to be 10.5 mg/kg in the assay with Rattus norvegicus and 17.3 mg/kg in the assay filed under Mus musculus [6].
Turning to `C[C@@H]1CN(C(=O)N2Cc3c(C(=O)OC(C)(C)C)ncn3-c3ccc(Cl)cc32)C[C@@H](C)N1`, the figures for the Change in Cl- current in assay [1] and in assay [5] were 0.5 and 0.05, respectively. Moreover, in assay [2], the Shift turned out to be 0.56. For the same compound, the affinity in assay [3] corresponds to a Ki of 5.13 nM. The inhibition in assay [4] is 62%. Also, the ED50 in the assay on Rattus norvegicus was 1.3 mg/kg; in the assay listed under Mus musculus [6], above 30 mg/kg.
In the case of `C[C@@H]1CN(C(=O)N2Cc3c(C(=O)OC(C)(C)C)ncn3-c3ccc(Cl)cc32)CCN1`, the Change in Cl- current in assay [1] came out at 0.6; in assay [5] it was 0. Also, the Shift in assay [2] came to 0.01. In assay [3], this compound gave a Ki of 5.96 nM. In the assay with Mus musculus [7], this compound yielded a Control of 57%. This compound also displayed an inhibition in assay [4] of 75%. Besides, the ED50 in the assay with Rattus norvegicus is 3.7 mg/kg; in the assay filed under Mus musculus [6], 27.5 mg/kg.
On to `C[C@@H]1CN(C(=O)N2Cc3c(C(=O)OC(C)(C)C)ncn3-c3cccc(Cl)c32)C[C@H](C)N1`, for which, in assay [2], the Shift is 0.05. Also, the Ki in assay [3] was found to be 28.2 nM. This compound also yielded a Control with Mus musculus [7] of 95%. The inhibition in assay [4] came to 44%. The 50% effective dose (ED50) in the assay with Rattus norvegicus was above 50 mg/kg; in the assay listed under Mus musculus [6], above 30 mg/kg. In assay [5], the Change in Cl- current is 0.29.
As to `CC(C)(C)OC(=O)c1ncn2c1CN(C(=O)N1CCNCC1)c1cc(Cl)ccc1-2`, the Change in Cl- current in assay [1] came to 0.4; in assay [5] it was 0. Moreover, the Shift in assay [2] is -0.02. The compound further yielded a Ki in assay [3] of 3.99 nM. Also, the ED50 in the assay on Rattus norvegicus was above 50 mg/kg.
Regarding `Cc1ccc2c(c1)N(C(=O)N1C[C@@H](C)N[C@H](C)C1)Cc1c(C(=O)OC(C)(C)C)ncn1-2`, the Change in Cl- current in assay [1] was determined as 0.7; in assay [5] it was 0.05. The Shift in assay [2] is 0.1. Further, the affinity in assay [3], expressed as Ki, was 5.17 nM. The same compound returned a Control with Mus musculus [7] of 49%. Also, the inhibition in assay [4] came to 22%. For the same compound, in the assay on Rattus norvegicus, the ED50 worked out at 6.3 mg/kg.
Turning to `CN(C)C(=O)N1Cc2c(C(=O)OC(C)(C)C)ncn2-c2ccccc21`, in assay [2], the Shift stood at 0.15. This compound came in with a Ki in assay [3] of 5.25 nM. The ED50 with Rattus norvegicus was above 50 mg/kg. Moreover, the Change in Cl- current in assay [5] was 0.09.
As to `C[C@@H]1NCCN(C(=O)N2Cc3c(C(=O)OC(C)(C)C)ncn3-c3ccc(Cl)cc32)[C@H]1C`, the Change in Cl- current in assay [1] worked out at 0.68; in assay [5], 0.48. The Shift in assay [2] came out at 0.07. Moreover, the Ki in assay [3] turned out to be 4.03 nM. In assay [4], this compound had an inhibition of 55%. The ED50 in the assay on Rattus norvegicus stood at 17.7 mg/kg; in the assay listed under Mus musculus [6] it was 35 mg/kg.
Turning to `CN1CC2CC1CN2C(=O)N1Cc2c(C(=O)OC(C)(C)C)ncn2-c2ccc(Cl)cc21` (configuration not stated), the values for the Change in Cl- current in assay [1] and in assay [5] were 1.6 and 1, respectively. In addition, the Shift in assay [2] turned out to be 0.68. The affinity in assay [3], expressed as Ki, was 4.89 nM. In assay [4], this compound came in with an inhibition of 11%. Further, the ED50 with Rattus norvegicus was 7.4 mg/kg; in the assay filed under Mus musculus [6] it was above 30 mg/kg.
For `C[C@@H]1CN(C(=O)N2Cc3c(C(=O)OC(C)(C)C)ncn3-c3ccc(F)cc32)C[C@H](C)N1C`, the Change in Cl- current in assay [1] was 1; in assay [5], -0.1. Besides, the Shift in assay [2] was found to be 0.44. In addition, in assay [3], the affinity, expressed as Ki, was 2.69 nM. The compound also yielded a Control in the assay with Mus musculus [7] of 77%. Moreover, the inhibition in assay [4] was 29%. Further, the ED50 worked out at 35.3 mg/kg with Rattus norvegicus and 21.8 mg/kg in the assay filed under Mus musculus [6].
For the compound `C[C@@H]1CN(C(=O)N2Cc3c(C(=O)OC(C)(C)C)ncn3-c3ccc(C(F)(F)F)cc32)C[C@@H](C)N1`, the Change in Cl- current turned out to be 0.7 in assay [1] and 0.8 in assay [5]. Further, the Shift in assay [2] was found to be 0.68. This compound came in with a Ki in assay [3] of 37.1 nM. The Control in the assay on Mus musculus [7] came to 92%. For the same compound, in assay [4], the inhibition was found to be 24%. Further, the ED50 in the assay on Rattus norvegicus was 4.4 mg/kg; in the assay listed under Mus musculus [6] it was above 30 mg/kg.
For the compound `CN1C2CCC1CN(C(=O)N1Cc3c(C(=O)OC(C)(C)C)ncn3-c3ccc(Cl)cc31)C2`, the Change in Cl- current in assay [1] stood at 2.1; in assay [5], 2. Besides, the Shift in assay [2] is 0.68. Besides, the Ki in assay [3] is 9.15 nM. Further, in assay [4], the inhibition came out at 26%. Also, the ED50 is 29.7 mg/kg in the assay with Rattus norvegicus and above 30 mg/kg in the assay listed under Mus musculus [6].
Consider `Cc1ccc2c(c1)N(C(=O)N1CCN[C@H](C)C1)Cc1c(C(=O)OC(C)(C)C)ncn1-2`, for which the Change in Cl- current in assay [1] came to 0.8; in assay [5], 0.1. Moreover, the Shift in assay [2] turned out to be 0.19. This compound gave a Ki in assay [3] of 5.47 nM. The compound also showed a Control with Mus musculus [7] of 59%. This compound also registered an inhibition in assay [4] of 51%. For the same compound, the median effective dose (ED50) in the assay on Rattus norvegicus stood at 2.7 mg/kg; in the assay filed under Mus musculus [6] it was 17.3 mg/kg.
Take `Cc1cccc2c1N(C(=O)N1C[C@@H](C)N[C@@H](C)C1)Cc1c(C(=O)OC(C)(C)C)ncn1-2`: in assay [2], the Shift came out at 0.54. Moreover, in assay [3], affinity was put at a Ki of 250 nM. Further, the 50% effective dose (ED50) in the assay with Rattus norvegicus was above 50 mg/kg. The compound further returned a Change in Cl- current in assay [5] of 0.22.
As to `CC(C)(C)OC(=O)c1ncn2c1CN(C(=O)N1CC3CCC(C1)N3)c1cc(Cl)ccc1-2`, the Change in Cl- current in assay [1] was determined as 0.73; in assay [5], 0.2. The Shift in assay [2] is 0.2. Moreover, in assay [3], the Ki came out at 5.45 nM. This compound also yielded a median effective dose (ED50) in the assay with Rattus norvegicus above 50 mg/kg.
As to `C[C@@H]1CN(C(=O)N2Cc3c(C(=O)OC(C)(C)C)ncn3-c3ccccc32)C[C@H](C)N1C`, the Change in Cl- current in assay [1] was 0.5; in assay [5] it was -0.1. Also, the Shift in assay [2] is -0.82. The Ki in assay [3] amounted to 6.67 nM. The ED50 in the assay on Rattus norvegicus was above 50 mg/kg.
Take `CC1CN(C)CC(C)N1C(=O)N1Cc2c(C(=O)OC(C)(C)C)ncn2-c2ccc(F)cc21` (configuration not stated): the Shift in assay [2] was 0.63. For the same compound, the inhibition constant (Ki) in assay [3] stood at 13.3 nM. This compound also returned a Control in the assay with Mus musculus [7] of 82%. The compound also had an inhibition in assay [4] of 68%. Also, the ED50 is 8.8 mg/kg in the assay on Rattus norvegicus and above 30 mg/kg in the assay filed under Mus musculus [6]. The Change in Cl- current in assay [5] came to 0.75.
`Cc1cccc2c1N(C(=O)N1C[C@@H](C)N(C)[C@@H](C)C1)Cc1c(C(=O)OC(C)(C)C)ncn1-2`: the Shift in assay [2] came to 0.48. In assay [3], the affinity corresponds to a Ki of 470 nM. Further, the ED50 in the assay with Rattus norvegicus is above 50 mg/kg. For the same compound, the Change in Cl- current in assay [5] came to 0.33.
In assay [1], `CC(C)(C)OC(=O)c1ncn2c1CN(C(=O)N1CCNCC1)c1ccccc1-2.Cl` returned a Change in Cl- current of 0.35. Further, the Shift in assay [2] was found to be 0.04. This compound gave a Ki in assay [3] of 4.11 nM. Further, in the assay with Rattus norvegicus, the ED50 is above 50 mg/kg.
With `Cc1ccc2c(c1)N(C(=O)N1CCNCC1)Cc1c(C(=O)OC(C)(C)C)ncn1-2`, the Change in Cl- current is 0.55 in assay [1] and 0.4 in assay [5]. The Shift in assay [2] was found to be 0.3. In assay [3], this compound returned a Ki of 14.7 nM. Also, the ED50 was 21 mg/kg in the assay with Rattus norvegicus and above 30 mg/kg in the assay listed under Mus musculus [6].
Take `CC1CN(C(=O)N2Cc3c(C(=O)OC(C)(C)C)ncn3-c3ccc(Cl)cc32)C(C)CN1.O=C(O)CC(=O)O` (configuration not stated): the figures for the Change in Cl- current in assay [1] and in assay [5] were 0.3 and -0.05, respectively. Moreover, the Shift in assay [2] turned out to be 0.41. The compound further had a Ki in assay [3] of 7.8 nM. This compound registered an inhibition in assay [4] of 71%. Also, the ED50 with Rattus norvegicus is 17.6 mg/kg; in the assay filed under Mus musculus [6], above 30 mg/kg.
